Experimental data collected from several papers.
Lines come from different studies, so protocols differ.
MME: Neprilysin (MME, Homo sapiens, UniProt P08473)
MAP2K4: Dual specificity mitogen-activated protein kinase kinase 4 (MAP2K4, Homo sapiens, UniProt P45985)
ESR2: Estrogen receptor beta (ESR2, Homo sapiens, UniProt Q92731)

| Structure (SMILES) | target | test | setting | endpoint | result |
| --- | --- | --- | --- | --- | --- |
| Cc1ncc(C)n2nc(/C=C/c3nc(N4CCCC4)cc(N4CCOCC4)n3)nc12 | MME | enzyme activity, inhibitor | 10 µM | inhibition | -13% |
| O=C(Nc1cccnn1)N1CCN([C@@H]2CCOc3cc(C(F)(F)F)ccc32)CC1 | MME | enzyme activity, inhibitor | 20 µM | inhibition | 3% |
| COCc1c(-c2cc3cc(C)cc(OC)c3s2)c2c(N)ncnn2c1CN1CCNC(=O)C1 | Nitric oxide synthase, inducible (Nos2, Mus musculus, UniProt P29477) | enzyme activity, inhibitor | 10 µM | inhibition | 17% |
| COc1ncccc1-c1cnn2ccc(N3CCN(C(=O)OC(C)C)CC3)nc12 | MAP2K4 | binding, competition with immobilised ligand | 1 µM | remaining binding | 100% |
| Cc1sc2c(c1C)C(c1ccc(Cl)cc1)=N[C@@H](CC(=O)OC(C)(C)C)c1nnc(C)n1-2 | Stimulator of interferon genes protein (STING1, Homo sapiens, UniProt Q86WV6, H232R) | thermal stability, DSF | 100 µM | ΔTm | -0.92 °C |
| C#Cc1n[nH]c2c(-c3cn([C@@H](C)c4ccccc4)c(=O)[nH]c3=O)cc(F)cc12 | Tyrosine-protein kinase JAK2 (JAK2, Homo sapiens, UniProt O60674) | enzyme activity, inhibitor | 0.1 µM | inhibition | -3% |
| Cc1nn(C)cc1-c1nc2c(N3CCN(Cc4ccc(Cl)cc4)CC3)c(Cl)cnc2[nH]1 | Phosphatidylinositol 5-phosphate 4-kinase type-2 gamma (PIP4K2C, Homo sapiens, UniProt Q8TBX8) | binding, competition with immobilised ligand | 1 µM | remaining binding | 80% |
| c1ccc(C(NCCNC(c2ccccc2)c2ccccc2)c2ccccc2)cc1 | ESR2 | enzyme activity, inhibitor | 10 µM | inhibition | 14% |
| C#Cc1n[nH]c2c(-c3cn([C@@H](C)c4ccccn4)c(=O)[nH]c3=O)cc(F)cc12 | Proto-oncogene tyrosine-protein kinase receptor Ret (RET, Homo sapiens, UniProt P07949, V804L) | enzyme activity, inhibitor | 0.1 µM | inhibition | 4.5% |
| CCN(CC)CCCC[C@H](NC(=O)[C@H](CC(C)C)NC(=O)[C@H](C)NC(=O)[C@H](Cc1ccccc1)NC(=O)c1ccc(C(C)(C)C)cc1)C(=O)N[C@@H](CO)C(=O)OC | Bromodomain adjacent to zinc finger domain protein 2A, bromodomain (BAZ2A, Homo sapiens, UniProt Q9UIF9) | thermal stability, DSF | 25 µM | ΔTm | -0.23 °C |
| COc1cc(Nc2ncc(F)c(Nc3ccc4c(n3)NC(=O)C(C)(C)O4)n2)cc(OC)c1OC | MAP2K4 | binding, competition with immobilised ligand | 10 µM | inhibition | 85% |
| C[C@H](C(=O)N[C@H]1COc2ccccc2[C@@H]1S(C)(=O)=O)c1ccc(F)cc1 | ESR2 | enzyme activity, inhibitor | 10 µM | inhibition | 3% |
| Nc1ncc(-c2nc(N3CCOCC3)nc(N3CCOCC3)n2)c(C(F)F)n1 | Serine/threonine-protein kinase 38 (STK38, Homo sapiens, UniProt Q15208) | binding, competition with immobilised ligand | 10 µM | remaining binding | 66% |
